Assay results published in PubChem BioAssay.
Activity calls are given as the source filed them.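 Rule for the calls, unless noted: active = viability at or below 10% of carrier control in both of two separate runs; inconclusive = viability at or below 10% in only one of the two runs; inactive = the rest.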

How the values were obtained:
[1] = SK-BR-3 cell growth inhibitors, pilot screen, 24 h, human (AID 572); details: SK-BR-3 viability, CellTiter-Glo luminescence, at 10 µM, stronger effect = lower value;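 note: compound exposure lasted between 18 and 24 h rather than exactly 24 h; 100% = carrier-treated control wells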
[2] = HUVEC growth inhibition – cell-based, human, primary screen (AID 575;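 active = viability at or below 30% in both replicate assays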;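 note: 100% = median of untreated cell wells with 0.1% DMSO on each plate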); details: HUVEC proliferation, CellTiter-Glo luminescence, 72 h; at 10 µM; stronger effect = lower value
Outline: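 System: primary human umbilical vein endothelial cells; Quantity: 1250 endothelial cells in each well; Buffer or medium: supplemented EBM, 2% fetal bovine serum; Doses: one dose, 10 µM final, 0.1% DMSO; Incubation: 72 h compound incubation; Technique: ATP-based CellTiter-Glo luminescent read; Evaluation: percent of median DMSO-control luminescence; Controls: vehicle and MePR control wells.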

[3] = growth inhibitors of H69AR lung tumor, primary screen, human, duplicate replicates (AID 580;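 active = viability at or under a set limit in both replicates, limit being median viability minus 3 SD, cut at about 48% in these data, passing the limit was not always enough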;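 note: 100% = mean luminescence of untreated wells and 0% = no signal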); details: H69AR lung tumor cells viability, ATP luminescence, 72 h; at 10 µM; stronger effect = lower value
[4] = reversal of MRP1-mediated doxorubicin resistance, pilot screen, H69AR cells, doxorubicin co-treatment (AID 601;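 active = viability loss from added drug above about 55%, and viability with drug at most 40%, in both replicates, limit read from the data, passing the limit was not always enough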); details: CellTiter-Glo, 72 h, at 10 µM; for differential viability (reversal): stronger effect = higher value
[5] = 384-well plate pilot, post-Golgi transport modulator project, inhibition of yeast transport mutant growth (AID 636; in the data active = inhibition above about 31%); details: absorbance 615 nm, about 18 h, stronger effect = higher value
[6] = growth suppression of yeast trafficking mutant, preliminary HTS, modulators of trafficking downstream of Golgi apparatus project, 1536-format plate, OD 615 nm (AID 637; in the data active = inhibition above about 30%); details: yeast transport mutant growth, absorbance 615 nm, 18 h; stronger effect = higher value
[7] = H69AR cells + 2 uM doxorubicin, measured here: viability with 2 uM doxorubicin, stronger effect = lower value
[8] = H69AR cells, compound alone cytotoxicity

Row | SMILES | viability [1] | viability [2] | viability [3] | differential viability (reversal) ([4]; H69AR cells + 2 uM doxorubicin) | viability [4, 7] | viability [4, 8] | inhibition [5] | inhibition [6]
1 | O=C(Nc1cc(C(=O)N2CCCC2)ccc1N1CCCC1)c1ccccc1F | 108% (inactive) | 119% (inactive) | 101% (inactive) | 8.93% (inactive) | 92% | 101% | -8.13% (inactive) | -3.64% (inactive)
2 | Cc1cccc(-n2nnnc2SCc2csc(-c3ccccc3)n2)c1 | 95% (inactive) | 101% (inactive) | 93.9% (inactive) | 5.89% (inactive) | 88% | 93.9% | 6.44% (inactive) | 2.58% (inactive)
3 | O=C1CCc2cc(OCCCCc3nnnn3C3CCCCC3)ccc2N1 | 98% (inactive) | 78.6% (inactive) | 101% (inactive) | 13% (inactive) | 88.2% | 101% | 1.82% (inactive) | -4% (inactive)
4 | CCOC(=O)c1ccc(NC(=O)CSC2=NC(=O)C(CC)C(=O)N2)cc1 (centres undefined) | 94% (inactive) | 65.8% (inactive) | 105% (inactive) | 22.1% (inactive) | 83.3% | 105% | 0.78% (inactive) | -2.3% (inactive)
5 | O=C(O)CCCc1ccccc1 | 97% (inactive) | 91.8% (inactive) | 98% (inactive) | 1.58% (inactive) | 96.4% | 98% | -0.91% (inactive) | 8% (inactive)
6 | O=C(Nc1ccc(F)cc1)NC1CCN(Cc2nnnn2Cc2ccco2)CC1 | 92% (inactive) | 70.5% (inactive) | 88.2% (inactive) | -0.315% (inactive) | 88.5% | 88.2% | -5.21% (inactive) | -7.9% (inactive)
7 | CCOc1ccccc1CN(Cc1ccco1)S(=O)(=O)c1ccc(-n2cnnn2)c(OC)c1 | 82.5% (inactive) | 54.7% (inactive) | 6.69% (active) | -67.4% (inactive) | 74.1% | 6.69% | -3.7% (inactive) | -2.06% (inactive)
8 | Nc1ncnc2nc(Sc3ccc(Cl)cc3)[nH]c12 | 99% (inactive) | 96.1% (inactive) | 98.6% (inactive) | 7.52% (inactive) | 91.1% | 98.6% | 0.52% (inactive) | 4.59% (inactive)
9 | CC(=O)OCC(=O)[C@H]1CC[C@H]2[C@@H]3CC=C4C[C@@H](O)CC[C@]4(C)[C@H]3CC[C@]12C | 87% (inactive) | 44.3% (inactive) | 96.8% (inactive) | 4.54% (inactive) | 92.3% | 96.8% | -0.65% (inactive) | 44.5% (active)
10 | COC(=O)c1ccccc1NC(=O)COc1ccc(S(=O)(=O)N2CCCC2)cc1C | 90% (inactive) | 87.1% (inactive) | 74.4% (inactive) | 8.04% (inactive) | 66.4% | 74.4% | -3.03% (inactive) | 3.83% (inactive)
11 | CC(C)Sc1nc(N2CCCC2)c2c(c1C#N)CC(C)(C)OC2 | 90% (inactive) | 71.2% (inactive) | 80.2% (inactive) | 42.7% (inactive) | 37.5% | 80.2% | -2.88% (inactive) | -4.84% (inactive)
12 | CC1(C)S[C@@H]2[C@H](NC(=O)[C@H](N)c3ccccc3)C(=O)N2[C@H]1C(=O)O | 103% (inactive) | 93.8% (inactive) | 107% (inactive) | 15.6% (inactive) | 91.4% | 107% | -5.32% (inactive) | 3.33% (inactive)
13 | COCC(=O)N(C)c1nnc(-c2ccccn2)s1 | 83% (inactive) | 111% (inactive) | 105% (inactive) | 13.6% (inactive) | 91.3% | 105% | -2.57% (inactive) | -1.09% (inactive)
